Values after ≈ are worked out from the molar mass of the structure shown.
Tests used:
[1] = tested on: Staphylococcus aureus; experiment: Antimicrobial activity against Staphylococcus aureus A0.5 infected in New Zealand rabbit aortic valve endocarditis model assessed as bacterial count in spleen at 12 mg/kg/day, iv for 4 days (reference value: 6.1+/-0.2 log10 CFU/g); assay type: functional
[2] = tested on: Staphylococcus aureus; experiment: Antimicrobial activity against Staphylococcus aureus A0.5 infected in New Zealand rabbit aortic valve endocarditis model assessed as bacterial count in spleen at 18 mg/kg/day, iv for 4 days (reference value: 6.1+/-0.2 log10 CFU/g); assay type: functional
[3] = tested on: Staphylococcus aureus; experiment: Antimicrobial activity against Staphylococcus aureus B2.0 infected in New Zealand rabbit aortic valve endocarditis model assessed as bacterial count in spleen at 12 mg/kg/day, iv for 4 days (reference value: 5.4+/-0.2 log10 CFU/g); assay type: functional
[4] = Cmax in New Zealand rabbit at 18 mg/kg/day, iv […] measured after 15 mins […] by HPLC; assay type: ADME, organism-based, Oryctolagus cuniculus; design: dose 18 mg/kg/day, route intravenous; conditions: in vivo
Summary of the method: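 A single IV bolus (1 to 2 min, marginal ear vein) was given to healthy New Zealand White rabbits, three per group. Plasma was drawn from 0.25 to 6 h and assayed by validated HPLC. The reported value is the mean plasma concentration 15 min after the end of infusion, not a multi-day steady-state peak.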

[5] = AUC in New Zealand rabbit at 12 mg/kg/day, iv for 4 days by HPLC; assay type: ADME, organism-based, Oryctolagus cuniculus; design: route intravenous; conditions: plasma
[6] = tested on: Staphylococcus aureus; experiment: Antimicrobial activity against Staphylococcus aureus A0.5/B2.0 infected in New Zealand rabbit dual-infection aortic valve endocarditis model assessed as bacterial count in endocardial vegetation at 12 mg/kg/day, iv for 4 days (reference value: 7.8+/-0.4 log10 CFU/g); assay type: functional, Aorta
[7] = AUC in human at 10 mg/kg, iv by HPLC; assay type: ADME, organism-based; design: dose 10 mg/kg, route intravenous; conditions: plasma
[8] = tested on: Staphylococcus aureus; experiment: Antimicrobial activity against Staphylococcus aureus A0.5/B2.0 infected in New Zealand rabbit dual-infection aortic valve endocarditis model assessed as bacterial count of strain A0.5 in endocardial vegetation at 12 mg/kg/day, iv for 4 days (reference value: 280 log10 CFU); assay type: functional, Aorta
[9] = tested on: Staphylococcus aureus; experiment: Antimicrobial activity against Staphylococcus aureus B2.0 infected in New Zealand rabbit aortic valve endocarditis model assessed as bacterial count in kidney at 12 mg/kg/day, iv for 4 days (reference value: 5.1+/-0.6 log10 CFU/g); assay type: functional
[10] = tested on: Staphylococcus aureus; experiment: Antimicrobial activity against rifampin-susceptible Staphylococcus aureus A by Etest
[11] = tested on: Staphylococcus aureus; experiment: Antimicrobial activity against rifampin-susceptible Staphylococcus aureus A by broth dilution method
[12] = tested on: Staphylococcus aureus; experiment: Antimicrobial activity against Staphylococcus aureus A0.5 infected in New Zealand rabbit aortic valve endocarditis model assessed as bacterial count in spleen at 18 mg/kg/day, iv for 4 days (reference value: 5.7+/-0.7 log10 CFU/g); assay type: functional
[13] = tested on: Staphylococcus aureus; experiment: Antimicrobial activity against Staphylococcus aureus A0.5/B2.0 infected in New Zealand rabbit dual-infection aortic valve endocarditis model assessed as bacterial count in spleen at 12 mg/kg/day, iv for 4 days (reference value: 6.0+/-0.3 log10 CFU/g); assay type: functional
[14] = tested on: Staphylococcus aureus; experiment: Antimicrobial activity against Staphylococcus aureus A0.5 infected in New Zealand rabbit aortic valve endocarditis model assessed as bacterial count in spleen at 12 mg/kg/day, iv for 4 days (reference value: 5.7+/-0.7 log10 CFU/g); assay type: functional
[15] = tested on: Staphylococcus aureus; experiment: Antimicrobial activity against rifampin-resistant Staphylococcus aureus B; assay type: functional
[16] = tested on: Staphylococcus aureus; experiment: Antimicrobial activity against Staphylococcus aureus B2.0 infected in New Zealand rabbit aortic valve endocarditis model assessed as bacterial count in endocardial vegetation at 12 mg/kg/day, iv for 4 days (reference value: 7.3+/-1.0 log10 CFU/g); assay type: functional, Aorta
[17] = tested on: Staphylococcus aureus; experiment: Antimicrobial activity against Staphylococcus aureus A0.5 infected in New Zealand rabbit aortic valve endocarditis model assessed as bacterial count in endocardial vegetation at 12 mg/kg/day, iv for 4 days (reference value: 6.9+/-0.7 log10 CFU/g); assay type: functional
[18] = tested on: Staphylococcus aureus; experiment: Antimicrobial activity against Staphylococcus aureus A0.5/B2.0 infected in New Zealand rabbit dual-infection aortic valve endocarditis model assessed as bacterial count of strain B2.0 in spleen at 12 mg/kg/day, iv for 4 days (reference value: 627 log10 CFU); assay type: functional
[19] = AUC in New Zealand rabbit at 18 mg/kg/day, iv for 4 days by HPLC; assay type: ADME, organism-based, Oryctolagus cuniculus; design: route intravenous; conditions: plasma
[20] = AUC in human at 6 mg/kg, iv by HPLC; assay type: ADME, organism-based; design: dose 6 mg/kg, route intravenous; conditions: plasma
[21] = Half life in New Zealand rabbit at 12 mg/kg/day, iv […] by HPLC; assay type: ADME, organism-based, Oryctolagus cuniculus; design: route intravenous; conditions: in vivo
Summary of the method: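 Uninfected New Zealand White rabbits (n = 3 per group) were dosed once by IV bolus. Plasma was collected at 0.25, 0.5, 1, 2, 4 and 6 h and measured by validated HPLC. Half-life was obtained by noncompartmental analysis, with kel taken from the slope of the terminal log concentration-time curve.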

[22] = tested on: Staphylococcus aureus; experiment: Antimicrobial activity against Staphylococcus aureus A0.5/B2.0 infected in New Zealand rabbit dual-infection aortic valve endocarditis model assessed as bacterial count in kidney at 12 mg/kg/day, iv for 4 days (reference value: 6.3+/-1.0 log10 CFU/g); assay type: functional
[23] = tested on: Staphylococcus aureus; experiment: Antimicrobial activity against Staphylococcus aureus A0.5/B2.0 infected in New Zealand rabbit dual-infection aortic valve endocarditis model assessed as bacterial count of strain A0.5 in spleen at 12 mg/kg/day, iv for 4 days (reference value: 333 log10 CFU); assay type: functional
[24] = tested on: Staphylococcus aureus; experiment: Antimicrobial activity against Staphylococcus aureus B2.0 infected in New Zealand rabbit aortic valve endocarditis model assessed as bacterial count in endocardial vegetation at 18 mg/kg/day, iv for 4 days (reference value: 7.3+/-1.0 log10 CFU/g); assay type: functional, Aorta
[25] = tested on: Staphylococcus aureus; experiment: Antimicrobial activity against Staphylococcus aureus A0.5 infected in New Zealand rabbit aortic valve endocarditis model assessed as bacterial count in endocardial vegetation at 18 mg/kg/day, iv for 4 days (reference value: 6.9+/-0.7 log10 CFU/g); assay type: functional
[26] = tested on: Staphylococcus aureus; experiment: Antimicrobial activity against Staphylococcus aureus B2.0 infected in New Zealand rabbit aortic valve endocarditis model assessed as bacterial count in spleen at 18 mg/kg/day, iv for 4 days (reference value: 5.4+/-0.2 log10 CFU/g); assay type: functional
[27] = tested on: Staphylococcus aureus; experiment: Antimicrobial activity against Staphylococcus aureus A0.5/B2.0 infected in New Zealand rabbit dual-infection aortic valve endocarditis model assessed as bacterial count of strain B2.0 in endocardial vegetation at 12 mg/kg/day, iv for 4 days (reference value: 320 log10 CFU); assay type: functional, Aorta
[28] = tested on: Staphylococcus aureus; experiment: Antimicrobial activity against Staphylococcus aureus B2.0 infected in New Zealand rabbit aortic valve endocarditis model assessed as bacterial count in kidney at 18 mg/kg/day, iv for 4 days (reference value: 5.1+/-0.6 log10 CFU/g); assay type: functional

`CCCCCCCCCC(=O)N[C@@H](Cc1c[nH]c2ccccc12)C(=O)N[C@H](CC(N)=O)C(=O)N[C@@H](CC(=O)O)C(=O)N[C@@H]1C(=O)NCC(=O)N[C@@H](CCCN)C(=O)N[C@@H](CC(=O)O)C(=O)N[C@H](C)C(=O)N[C@@H](CC(=O)O)C(=O)NCC(=O)N[C@H](CO)C(=O)N[C@@H]([C@H](C)CC(=O)O)C(=O)N[C@@H](CC(=O)c2ccccc2N)C(=O)O[C@@H]1C` gave a log10CFU/g [1] of 0, a log10CFU/g [2] of 0 and a log10CFU/g [3] of 3.2. The Cmax [4] was 149 µg/mL, the AUC at 96 h [5] was 719 µg·h/mL and the log10CFU/g [6] was 5.3. It also gave an AUC [7] of 1040 µg·h/mL, a log10CFU/g [8] of 2.3 and a log10CFU/g [9] of 2.1. For the same molecule, the MIC [10] was 0.5 µg/mL (≈ 0.309 µM), the MIC [11] was 0.5 µg/mL (≈ 0.309 µM) and the log10CFU/g [12] was 0. For the same molecule, the log10CFU/g [13] was 2.3, the log10CFU/g [14] was 0 and the MIC [15] was 2 µg/mL (≈ 1.23 µM). The log10CFU/g [16] was 6.3, the log10CFU/g [17] was 0 and the log10CFU/g [18] was 0. For the same molecule, the AUC at 96 h [19] was 965 µg·h/mL, the AUC [20] was 632 µg·h/mL and the half-life [21] was 5 h. For the same molecule, the log10CFU/g [22] was 1.7, the log10CFU/g [23] was 1 and the log10CFU/g [24] was 4.4. For the same molecule, the log10CFU/g [25] was 0, the log10CFU/g [26] was 2.3 and the log10CFU/g [27] was 1.7. The log10CFU/g [28] was 2.5.

— ChEMBL document CHEMBL1649142, “Relationship between susceptibility to daptomycin in vitro and activity in vivo in a rabbit model of aortic valve endocarditis” (Antimicrob Agents Chemother, 2009)
